Compound activity as filed in PubChem.
SR-BI DiI inh = inhibitors of SR-BI mediated HDL lipid uptake, primary screen, ldlA[mSR-BI] cells, fluorescence, single point | ldlA[mSR-BI] CHO cells, DiI-HDL uptake fluorescence, 3 h | inhibition, % at 12.5 µM | 320,000 compounds, 0.96% hits | AID 488896, 2010;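 active = mean replicate inhibition of at least 70% and a set share of replicates each scoring 70 or more; inconclusive = meets just one of the two criteria; inactive = fails both criteria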;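 also: 0% = median of neutral control wells and 100% = median of positive control wells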
Target sequence (Q61009 whole entry, looked up): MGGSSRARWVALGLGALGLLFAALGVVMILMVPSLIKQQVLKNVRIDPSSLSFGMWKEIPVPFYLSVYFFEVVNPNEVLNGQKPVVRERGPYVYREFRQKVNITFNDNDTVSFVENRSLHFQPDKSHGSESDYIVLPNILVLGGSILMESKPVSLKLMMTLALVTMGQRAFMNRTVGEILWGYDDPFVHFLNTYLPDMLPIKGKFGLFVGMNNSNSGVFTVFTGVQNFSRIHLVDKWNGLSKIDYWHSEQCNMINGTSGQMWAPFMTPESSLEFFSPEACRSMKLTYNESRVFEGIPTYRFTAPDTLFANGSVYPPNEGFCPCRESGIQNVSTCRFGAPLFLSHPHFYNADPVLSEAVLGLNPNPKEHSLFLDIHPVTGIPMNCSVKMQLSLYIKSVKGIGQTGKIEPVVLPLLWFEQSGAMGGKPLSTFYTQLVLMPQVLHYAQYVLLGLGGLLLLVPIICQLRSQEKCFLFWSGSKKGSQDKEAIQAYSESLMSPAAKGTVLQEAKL
CaV13 ICDI inh = Primary screen for inhibitors of IQ motif and Ca2+-dependent inactivation inhibitor domain binding in CACNA1D, Förster resonance energy transfer in living cells, …. HEK cells, CFP/YFP FRET ICDI-IQ, plate reader, 10 min; percent FRET-ratio fall versus neutral wells. AID 743397. inhibition, % at 12.3 µM. 340,000 compounds, 0.098% hits;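 active = mean replicate inhibition of at least 30% and at least 1% of replicates passing that level; inconclusive = only one of the two criteria is met; inactive = neither criterion is met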;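 also: 0% = median of the neutral control wells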
FN deposit inh = inhibitors of fibronectin matrix deposition, primary screen, AH1F cells, Alexa488-fibronectin fluorescence, plate reader. inhibition, % at 12.6 µM. AH1F fibroblasts, overnight. AID 743247, 2014. 350,000 compounds, 0.086% hits;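 active = mean inhibition across replicates of 30% or more, regardless of how many single replicates reach that level; inconclusive = mean under 30% yet at least half of replicates reach 30%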;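 also: positive control wells lacked labelled fibronectin entirely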
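Assay system: AH1F fibroblast monolayer, labelled fibronectin deposition. Amount: 10000 cells per well. Also added: labelled fibronectin 24 nM. Compound: single-point pinned compound. Incubation: cell attachment 1 h, compound and FN exposure overnight. Detection: fluorescence after three HBSS washes, excitation 485 nm, emission 525 nm. Read-out: inhibition of fibronectin deposition signal.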
SR-BI DiI-HDL act = activators of SR-BI mediated DiI-HDL uptake, primary screen, ldlA[mSR-BI] CHO cells, DiI fluorescence; 3 h; 100 = double the neutral-control signal; activation, % at 12.5 µM; 320,000 compounds, 0.096% hits;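 active = mean replicate activation of at least 60% and every replicate at or above 60%; inconclusive = mean or all-replicate condition met, but not both; inactive = mean below 60% and not all replicates reaching 60%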;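 also: 0% = median plate neutral-control signal and 100% = twice that signal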
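Test system: SR-BI-overexpressing, LDLR-lacking CHO cells; Medium: Ham's F12 with 0.5% BSA, HEPES 25 mM, pH 7.4; Schedule: 3 h, 37 °C; Technique: bottom-read fluorescence, 550/595 nm.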
Efflux pump inh = inhibitors of Candida efflux pumps in yeast, primary screen, S. cerevisiae, Nile Red, multiplex; S. cerevisiae Candida pump triplex; inhibition, % at 10 µM; 330,000 compounds, 0.44% hits; AID 485275, 2010;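 active = plate passing quality check with inhibition over a set limit, or well fluorescence over plate mean plus 4 SD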;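 also: Nile Red retained in pooled yeast measured as flow cytometry median fluorescence; 0% = buffer negative control and 100% = Enniatin B positive control; higher means more Nile Red kept so more efflux inhibition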
DiI quench = DiI fluorescence quenching in cell-free counter-screen; AC50, µM (series often up to 35 µM), inactives show at the highest dose activity change, negative = quenching; 470 compounds, 20% hits; shares compounds with SR-BI DiI inh; cell-free DiI-HDL fluorescence quenching, 30 min; AID 540326;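 active = quenching, a falling signal, with AC50 below a set limit tied to the top valid dose, actives reach about 32 µM in these data; inconclusive = no clear call, values can overlap the other calls; inactive = rising signal, and the rest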
* hit, by the source's call; i = inactive; ? = inconclusive; . = not tested or not shown. Rows were chosen to be rich in hits. Some 1.2% of all compounds tested hit in one or more screens of this group.

SMILES	SR-BI DiI inh	CaV13 ICDI inh	FN deposit inh	SR-BI DiI-HDL act	Efflux pump inh	DiI quench
O=C(Nc1ccc(Cl)c(Cl)c1)c1ccc(Cl)c(Cl)c1	67	-3	8	-67	-1	.
CCOC(=O)c1cccc(NC(=O)Nc2cc(OC)ccc2OC)c1	109*	-4	7	-109	0	4.8µM*
Cc1ccc(S(=O)(=O)NCc2ccc(C(=O)NCCc3ccc(S(N)(=O)=O)cc3)cc2)cc1	92*	-6	-3	-92	0	5%
CCOC(=O)C1CCCN(C(=O)c2cc(COc3ccc(C)nc3)on2)C1 (configuration not stated)	-15	-3	-1	15	0	-1%
C/C=C/COC(=O)c1[nH]c2c(c1C)C(=O)CC(c1ccco1)C2 (configuration not stated)	78*	-2	-21	-78	0	-7%
CNC[C@@H]1Oc2c(cccc2N(C)C)C(=O)N(C)C[C@@H]1C	.	.	3	.	.	.
O=C(c1ccc([N+](=O)[O-])cc1)c1cc2ccc(O)cc2oc1=O	9	-16	4	-9	0	.
CC(=O)Nc1ccc(NC2=C/C(=N/S(=O)(=O)c3cccs3)c3ccccc3C2=O)cc1	5	-7	.	-5	0	.
CO[C@H]1CN(C)C(=O)c2ccc(NS(C)(=O)=O)cc2OC[C@H](C)NC[C@H]1C	.	.	0	.	.	.
COc1ccc(CCNC(=O)c2ccc3c(c2)N(Cc2ccc(F)cc2)CCS3)c(OC)c1	82*	-7	-12	-82	0	-12%
O=C(NC1CCCC1)C(c1c[nH]c2ccccc12)N(C(=O)Cn1nnc(-c2ccc(Cl)cc2)n1)c1ccccc1 (configuration not stated)	-6	-4	-4	6	0	-1%
CO[C@@H]1CN(C)C(=O)c2ccc(NC(=O)Nc3cccc(Cl)c3)cc2OC[C@H](C)N(C(=O)Nc2c(C)noc2C)C[C@H]1C	.	.	-6	.	.	.
Cc1cccc(N2CCN(C(=O)CN3C(=O)NC4(CCCCCC4)C3=O)CC2)c1C	73*	-6	2	-73	.	-3%
Cc1cc(C)cc(N(CCC#N)C(=O)COC(=O)CCc2c[nH]c3ccccc23)c1	?	-13	7	-74	0	-13%
C[C@@H]1CN([C@@H](C)CO)C(=O)Cc2cc(NC(=O)Nc3ccc4c(c3)OCO4)ccc2O[C@@H]1CN(C)Cc1ccc(C(=O)Nc2ccccc2N)cc1	.	.	6	.	.	.
Cc1ccc(C2/C(=C(/O)c3ccc(Cl)cc3)C(=O)C(=O)N2CC2CCCO2)o1 (configuration not stated)	-7	.	.	7	0	.
Cc1noc(C)c1NC(=O)NCC[C@@H]1CC[C@H](NC(=O)c2ccc(F)cc2)[C@H](CO)O1	.	.	4	.	.	.
CC(C)[C@H]1CC=CC[C@H](C)Oc2ccccc2C(=O)N(C)[C@@H](C)C(=O)N1 (mixture of isomers)	.	.	-15	.	.	.
COc1ccc2nc(NC(=O)CCn3cccc3)sc2c1	31	-5	.	-31	0	.
CCC(C)Sc1nnc(Cc2cc(=O)[nH]c(=O)[nH]2)n1-c1ccc(OC)cc1 (configuration not stated)	-15	-12	5	15	0	.
CN(C)c1ccc(/C=C/c2cccc[n+]2[O-])cc1	-9	-36	1	9	0	.
CCC1CCCCN1C(=O)CSc1nnc(-c2ccco2)o1 (configuration not stated)	76*	-4	-1	-76	0	-6%
Cc1ccc(-c2cc(C(=O)Nc3sc4c(c3C(=O)NCc3ccco3)CCC4)[nH]n2)c(O)c1	83*	6	0	-83	0	i
Cc1oc2c(c(=O)c1C)C(=O)CC(c1ccccc1)C2 (configuration not stated)	-8	0	.	8	0	.
COc1ccc(CNc2c(C(=O)O)cnc3c2cnn3C)cc1	-13	3	-7	13	0	.
SMILES	SR-BI DiI inh	CaV13 ICDI inh	FN deposit inh	SR-BI DiI-HDL act	Efflux pump inh	DiI quench
CNc1nc(-c2ccc3c(c2)CCN3C(=O)c2ccccc2F)cs1	70	-7	.	-70	.	.
Cc1cc(C(=O)NC2CC(C)(C)Cc3c2cnn3-c2ccc(F)cc2)nn1C (configuration not stated)	33	-6	2	-33	0	.
CC(C)NC(=O)N(C)C[C@H]1Oc2cc(-c3cncnc3)ccc2S(=O)(=O)N([C@@H](C)CO)C[C@@H]1C	.	.	-6	.	.	.
COc1ccc(S(=O)(=O)N2CCC(C(=O)NN3CCCCC3)CC2)cc1OC	-9	-14	4	9	0	-2%
COc1ccc(-c2cc(C(=O)Nc3cccc(S(=O)(=O)NCc4ccco4)c3)c3ccccc3n2)cc1OC	.	-3	14	.	0	.
O=C(OCc1ccccc1)N1CCC2CC1c1cc(-c3ccc(F)cc3)ccc12 (configuration not stated)	.	-10	-2	.	.	-4%
COc1cc(NC(=O)c2cc(-n3cnnc3)ccc2Cl)cc(OC)c1	44	-5	.	-44	0	-2%
COc1ccc(OC)c(CCNC(=O)c2ccc(NC3=NC4CS(=O)(=O)CC4S3)cc2)c1 (configuration not stated)	83*	7	2	-83	0	2%
Nc1c(-c2cccs2)cnn1-c1nc(-c2ccc(F)cc2)cs1	74*	-5	-3	-74	0	-7%
O=C(NCCn1cc(SCc2ccc(F)cc2)c2ccccc21)c1c(F)cccc1F	56	-3	-3	-56	0	.
CC[C@@H](C)[C@H](NC(=O)Cc1c(C)c2cc3c(C)c(C)oc3c(C)c2oc1=O)C(=O)O	95*	-3	4	-95	0	-3%
C[C@@H]1CN([C@@H](C)CO)C(=O)c2cc(-c3ccccc3)cnc2O[C@@H]1CN(C)C(=O)NC1CCCC1	.	.	8	.	.	.
COc1ccccc1NC(=O)Nc1ccc2c(c1)C(=O)N(C)C[C@@H](OC)[C@H](C)CN(C)[C@@H](C)CO2	.	.	6	.	.	.
CCOc1ccc(NC(=O)CN(C)C(=O)c2c(C)nn(-c3ccccc3)c2Cl)cc1OCC	47	-3	1	-47	0	.
COc1ccc(S(=O)(=O)Nc2ccc3c(c2)C(=O)N([C@@H](C)CO)C[C@@H](C)[C@H](CN(C)Cc2ccncc2)O3)cc1	.	.	-12	.	.	.
